Shown is part of a subset that was picked to be rich in hits.
Lung fibro prol = blocks proliferation of human lung fibroblasts | 85,000 tested, 1.1% active | LL 47 human lung fibroblast viability, ATP luminescence; active compounds read low | viability, % at 10 µM;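 active means viability at or below 50% in the single dose screen; inactive means viability above 50%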;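 further: compound exposure lasted 72 h before the ATP readout; 100% = median luminescence of untreated cell-only wells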
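Test system: LL 47 human lung fibroblasts / Incubation: 72 h compound exposure at 37 °C after overnight plating / Technique: luminescent ATP detection, CellTiter-Glo / Compound dosing: 0.1% DMSO in all compound wells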
bCat KO growth = beta-catenin-lacking colon tumor cell growth suppression | 140,000 tested, 1.5% active | viability, % at 10 µM | HCT116 beta-catenin knockout viability, CellTiter-Glo, 60 h; active compounds read low;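 active means viability at or under a set limit, the compound median less 4 SD, cut at about 6% in these data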;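 further: 0% = Hyamine 1622 control at 20 µM and 100% = untreated cell control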
HUVEC inhibit = human endothelial cell proliferation inhibition; HUVEC proliferation, CellTiter-Glo luminescence, 72 h; active compounds read low; viability, % at 10 µM (by protocol); 86,000 tested, 1.1% active; AID 648;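 active means viability at or below 30%; inactive means viability above 30%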;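 further: 100% = median luminescence of DMSO-only cell control wells on each plate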
PTEN del growth = growth suppressors of cells with PTEN tumor suppressor deletion | AID 827 | HCT116 PTEN-null viability, CellTiter-Glo, 60 h; active compounds read low | 140,000 tested, 1.2% active | viability, % at 10 µM;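 active means viability at or below a set limit, 4 SD under the median of all tested compounds, cut at about 3.7% in these data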;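 further: PTEN knockout HCT116 line with beta catenin targeted HCT116 as companion control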
H69AR growth 86K = growth inhibitors of human H69AR lung tumor cells; H69AR lung tumor viability, ATP luminescence, 72 h; active compounds read low; viability, % at 10 µM; 85,000 tested, 6% active; AID 598;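 active means viability at or below 40%; inactive means viability above 40%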;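 further: multidrug resistant small cell line overexpressing MRP-1 efflux transporter; 100% = mean luminescence of untreated control wells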
Active calls of the source: *; / = no result given.

SMILES | Lung fibro prol | bCat KO growth | HUVEC inhibit | PTEN del growth | H69AR growth 86K
CS(=O)(=O)c1ccc2nc(NC(=O)Cc3ccccc3)sc2c1 | 100 | / | 92 | / | 72
Cc1ccc2nc(C)/c(=N\O)c(C)nc2c1 | 98 | 88 | 93 | 87 | 6.8*
Cc1ccc2nc(NC3=NCN(Cc4ccc5c(c4)OCO5)CN3)nc(C)c2c1 | 42* | / | 65 | / | 28*
CSc1c(CC(=O)Nc2ccccc2C(F)(F)F)n(Cc2ccccc2)c2ccccc12 | / | 79 | / | 72 | /
CC(C)Cn1cnc2c(c(-c3ccccc3)c(-c3ccccc3)n2Cc2ccco2)c1=N | 3.1* | 2.8* | 2.5* | 3.0* | 1.1*
CC(C)CC(=O)Nc1nc2ccc(S(=O)(=O)N3CCOCC3)cc2s1 | 80 | 39 | 67 | 36 | 27*
CCCCOc1ccc(-c2nc(=S)[nH][nH]2)cc1 | 106 | 101 | 80 | 104 | 19*
C[N+](C)(C)c1ccc(/C=N/Nc2nc(Cl)c(C#N)c(Cl)c2Cl)cc1 | / | 54 | / | 69 | /
CC(C)c1nc(SCC(=O)N2CCCC2)c2ccccc2n1 | 82 | 72 | 84 | 75 | 29*
C/C(=N\NC(=O)c1nn(C)c(C)c1Br)c1cccc(NC(=O)c2ccoc2C)c1 | / | 101 | / | 98 | /
O=C(Nc1ccc(-c2nc3ccccc3[nH]2)cc1)c1ccc2c(c1)OCO2 | / | 2.6* | / | 2.5* | /
O=C(Cn1cncc1-c1ccc([N+](=O)[O-])cc1)Nc1ccccc1F | / | 86 | / | 81 | /
CCCOc1ccc(C(=O)NCC(c2ccco2)N(C)C)cc1 (configuration not stated) | / | 84 | / | 94 | /
CCOC(=O)c1[nH]c(C)c(C(=O)Nc2ccc(F)cc2)c1C | 99 | 99 | 100 | 102 | 84
CC[C@H](C)[C@H](NC(=O)c1ccc(Cl)cc1)C(=O)OCC(=O)c1ccc2c(c1)NC(=O)CO2 | 21* | 82 | 5.4* | 93 | 2.6*
CC(=O)c1c(C)[nH]c(C(=O)CSc2nnc(-c3ccccc3)n2Cc2ccc3c(c2)OCO3)c1C | 82 | 111 | 13* | 100 | 20*
CCN1C(=O)/C(=C/c2ccc(C)o2)N(C)C1=S | / | 96 | / | 96 | /
O=C1CC(c2cccs2)c2cc3c(cc2N1)OCCO3 (configuration not stated) | 94 | 76 | 95 | 69 | 18*
COc1cc(Cl)c(C)cc1NC(=O)COC(=O)/C=C/c1c(C)nn(C2CCS(=O)(=O)C2)c1Cl (configuration not stated) | 65 | 86 | 56 | 82 | 33*
CN(C)c1cc(-c2ccccc2)nc(N)n1 | 92 | 55 | 72 | 48 | 40*
CC(=O)OCCCNc1cc(Sc2nc3ccccc3s2)c2nonc2c1[N+](=O)[O-] | / | 3.7* | / | 4 | /
COC(=O)NC(=S)Nc1ccc(Oc2ccc(Cl)cc2Cl)c(Cl)c1 | 103 | 23 | 57 | 26 | 24*
COc1cc(NC(C)CCCN)c2ncccc2c1Oc1ccccc1 (configuration not stated) | / | 83 | / | 86 | /
COc1ccccc1N1CCN(c2cc(=O)n(Cc3ccc(F)cc3)c(=O)[nH]2)CC1 | 61 | 36 | 59 | 34 | 30*
CCOc1ccc(C2NC(=O)c3sc(=S)n(-c4ccccc4)c3N2)cc1 (configuration not stated) | / | 103 | / | 99 | /
SMILES | Lung fibro prol | bCat KO growth | HUVEC inhibit | PTEN del growth | H69AR growth 86K
CC1(C)CCCC(C)(C)N1CC(O)COCCOc1ccc(Br)cc1 (configuration not stated) | / | 77 | / | 68 | /
CCN(CC)S(=O)(=O)c1cccc(-c2nnc(SCCCC(=O)c3ccccc3)o2)c1 | 105 | 69 | 85 | 74 | 32*
FC(F)Oc1ccc(/C=N/c2c(-c3ccc(OC(F)F)cc3)nc3n2CCS3)cc1 | / | 66 | 86 | 62 | 65
Cc1cccc(OCCNc2cc(N3CCN(CCO)CC3)ccc2[N+](=O)[O-])c1 | / | 27 | / | 21 | /
CC1Cc2ccccc2N1C(=O)CSc1nnc(Cc2ccccc2)n1CCc1ccccc1 (configuration not stated) | / | 68 | / | 60 | /
CCNc1ccc(C(=O)OCC(=O)c2cc(C)n(Cc3ccc4c(c3)OCO4)c2C)cc1[N+](=O)[O-] | / | 86 | / | 80 | /
COc1ccc(OC)c(/C=N/c2oc(-c3ccco3)c(-c3ccco3)c2C#N)c1 | 94 | 3.5* | 85 | 5 | 43
O=C(CSc1nnnn1-c1cccc2c1CCCC2)N1CCCCC1 | 96 | 93 | 87 | 81 | 40*
COc1ccc(OC)c(/C=N/N(C)c2ccccc2)c1 | 84 | 92 | 94 | 87 | 90
CCCN(CCC)C(=O)CC(c1ccccc1)c1cc(Br)ccc1O (configuration not stated) | 80 | 84 | 66 | 72 | 3.5*
Cn1c(C(=O)N2CCCC(C(=O)NCc3cccs3)C2)cc2sccc21 (configuration not stated) | 93 | 85 | 89 | 90 | 88
COc1ccc(-n2nnc3c(SCC(=O)N4CCN(c5ccccc5)CC4)ncnc32)cc1 | 109 | / | 92 | / | 81
COc1ccc(NC2=Nc3cccc4cccc2c34)cc1 | / | 98 | / | 77 | /
CCc1ccc(NC(=O)CCc2nc3cccnc3n2Cc2ccc(OC)cc2)cc1 | 45* | 58 | 64 | 61 | 18*
c1ccc2cc(CSCc3nc4ccccc4[nH]3)ccc2c1 | / | 67 | / | 74 | /
CCOC(=O)c1sc(NC(=O)CSc2nc3c(cc2C#N)CCCCCC3)c(C#N)c1C | 77 | 22 | 30 | 16 | /
Cc1ccsc1-c1nc(CSCC(=O)NCc2ccc3c(c2)OCO3)c(C)o1 | 106 | 97 | 97 | 110 | 78
COc1ccc(C2NCCc3c2[nH]c2ccccc32)cc1CSc1nc2ccccc2s1 (configuration not stated) | / | 1.4* | / | 1.3* | /
COn1c(C)c(C(C)=O)c2c3no[n+]([O-])c3ccc21 | / | 98 | / | 103 | /
NC1=C([N+](=O)[O-])C(c2ccc(F)cc2)C2=C(CCCC2=O)O1 (configuration not stated) | / | 100 | / | 101 | /
CCn1cc(CNC(=O)c2c(-c3c(Cl)cccc3Cl)noc2C)c(C)n1 | / | 101 | / | 94 | /
COc1ccc(-c2onc(C)c2-c2ccccc2)c(O)c1 | 95 | 50 | 85 | 52 | 31*
CCC(=C(c1ccc(OC)cc1)c1ccc(OC)cc1)c1cn(CC(O)CN2CCN(C)CC2)c2ccccc12 (configuration not stated) | 21* | 2.1* | 3.0* | 1.7* | 1.6*
CCN(CC)c1ccc(NC2=C(Cl)C(=O)c3ccccc3C2=O)cc1 | / | 0.8* | / | 0.5* | /
COc1cc(C)nc(NCc2ccccc2)n1 | 91 | 97 | 99 | 100 | 92
O=c1[nH]c(=O)n(Cc2ccccc2)c2nc(-c3ccc(Oc4ccc(F)cc4)c([N+](=O)[O-])c3)n(CCO)c12 | / | 0.8* | / | 1.1* | /
CC(C)Cn1c(CCCNC(=O)c2ccc(F)cc2)nc2ccccc21 | 106 | 83 | 100 | 94 | 70
CC(=O)N1CCC(=NNC(=O)c2cccs2)CC1 | / | 102 | / | 101 | /
C=C(C)COc1ccc(-c2n[nH]c(C)c2-c2ccc(Br)cc2)c(O)c1 | 32* | 21 | 3.8* | 30 | 6.6*
COc1ccc(/C=C(\C#N)C(=O)OCC(=O)Nc2c(C)cccc2C(C)C)cc1 | / | 93 | / | 96 | /
